Our source for the folding enthalpy and Tm values is the array DNA melting data of Ke et al. (doi:10.1101/2024.01.08.574731).

Data set [1] in a line: folding enthalpy; higher = less favourable; fluorescence melt of hairpins on a sequencing array, two-state fit. The conditions noted are these: sodium 0.088 M. In outline: (§1)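 Bootstrapped two-state fits yielded melting temperature and folding enthalpy for library hairpins. Cy3 fluorescence, with annealed Cy3 and quencher oligos, was imaged on a sequenced MiSeq flow cell in 50 mM Na-HEPES pH 8.0, 25 mM NaCl in 2.5 °C steps up to 60 °C, and normalised to pre-quench Cy3 and to control constructs. Four replicates were combined by inverse variance, and fitted temperatures were raised by 9.35 °C to match UV melts.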

The nature of data set [2]: melting temperature; fluorescence melt of hairpins on a sequencing array, two-state fit, raised by 9.35 °C to match UV melts. Particulars: sodium 0.088 M. In outline:
as §1

Take GGATATCGAAAGATTTCC (((.(((....))).))): in data set [1], the folding enthalpy is -30.9 kcal/mol. The Tm in data set [2] was found to be 41.5 °C.

With GCTCTATCGAAAGATAGC (((..(((....)))))), the folding enthalpy in data set [1] was -13.6 kcal/mol. Besides, in data set [2], the Tm was determined as 30.2 °C.

As for GATCATCTCAATGATC ((((((....)))))), in data set [1], the folding enthalpy is -41.6 kcal/mol. Besides, in data set [2], the Tm is 48.9 °C.

With GAGATTGGAAACAACCTC (((.(((....))).))), in data set [1], the folding enthalpy is -21 kcal/mol. Besides, in data set [2], the Tm came to 32 °C.

Regarding GTAACCCGAAAGGGTAC (((.(((....)))))), the folding enthalpy in data set [1] is -12.5 kcal/mol. In addition, in data set [2], the Tm turned out to be 50.1 °C.

Take GGAAATGGAAACATTCCC ((.((((....)))).)): the folding enthalpy in data set [1] is -25.1 kcal/mol. In data set [2], the Tm is 33.1 °C.

On to GTCAGCGAAAGCTGCGAC ((((((....)))..))), for which, in data set [1], the folding enthalpy was -11.8 kcal/mol. Moreover, the Tm in data set [2] amounted to 55.2 °C.

With GCGTAAGGACGC ((((....)))), the folding enthalpy in data set [1] was -19.7 kcal/mol. For the same sequence, the Tm in data set [2] is 49.3 °C.

On to GATCTGGGATCAGATC ((((((....)))))), for which, in data set [1], the folding enthalpy is -40.7 kcal/mol. Further, in data set [2], the Tm turned out to be 53.3 °C.

Consider GGACAACGAAAGTTCTCC (((.(((....))).))), for which the folding enthalpy in data set [1] is -22.8 kcal/mol. In data set [2], the Tm amounted to 31.3 °C.

As for GCGATGCGAAAGCAGGGC ((..(((....)))..)), the folding enthalpy in data set [1] is -20.4 kcal/mol. The Tm in data set [2] was found to be 61.4 °C.

With GCTATGGGAAACCATAAC (.(((((....))))).), the folding enthalpy in data set [1] is -12.8 kcal/mol. In addition, in data set [2], the Tm is 28.7 °C.

Turning to GATCGGAGCCCGATC ((((((...)))))), the folding enthalpy in data set [1] is -31.2 kcal/mol. Also, the Tm in data set [2] was 53.4 °C.

As for GATCCCAATCGGGATC ((((((....)))))), the folding enthalpy in data set [1] was -40.2 kcal/mol. Besides, the Tm in data set [2] came to 61.6 °C.

For the sequence GTAACCCCGAAAGGGTAC (((..(((....)))))), in data set [1], the folding enthalpy is -13.6 kcal/mol. The Tm in data set [2] came to 35 °C.

As for GAACAGGGAAACCTGTCC (.(((((....))))).), the folding enthalpy in data set [1] is -16.1 kcal/mol. For the same sequence, the Tm in data set [2] is 35.1 °C.

As for CGAAAGCGGAAACGCTCG (((..(((....)))))), in data set [1], the folding enthalpy is -18.2 kcal/mol. Besides, the Tm in data set [2] stood at 43.5 °C.

On to CGGTGACGGAAACGTCCG (((..(((....)))))), for which, in data set [1], the folding enthalpy is -12 kcal/mol. Moreover, the Tm in data set [2] was found to be 44.3 °C.

GCATAGCGAAAGCCATGC ((((.((....)).)))): the folding enthalpy in data set [1] is -28.5 kcal/mol. Moreover, the Tm in data set [2] was 53.3 °C.

As to GATCGCATAGGCGATC ((((((....)))))), the folding enthalpy in data set [1] was -32 kcal/mol. Moreover, the Tm in data set [2] is 68.2 °C.

For the sequence GGTCGTGGAAACACGATC (.(((((....))))).), in data set [1], the folding enthalpy was -38 kcal/mol. Also, the Tm in data set [2] came out at 54 °C.

Regarding GCATTCGGAAACGAATAC (.(((((....))))).), the folding enthalpy in data set [1] was -19.8 kcal/mol. Also, the Tm in data set [2] came out at 37 °C.

In the case of GATAGGCGAAAGCCCATC (((.(((....))).))), the folding enthalpy in data set [1] is -13.8 kcal/mol. For the same sequence, the Tm in data set [2] came out at 37.7 °C.

With GATCTACTGGTAGATC ((((((....)))))), in data set [1], the folding enthalpy was -43.6 kcal/mol. Besides, the Tm in data set [2] is 52.8 °C.

Turning to GGTAGGGGAAACTCTGCC ((.((.(....).)).)), in data set [1], the folding enthalpy is -22.9 kcal/mol. The Tm in data set [2] is 35.1 °C.

On to GCTGGTGGAAACGCCAGC (((((.(....).))))), for which the folding enthalpy in data set [1] was -52.9 kcal/mol. In data set [2], the Tm is 61.8 °C.

For the sequence GTGGAGCGAAAGCTCAC (((.(((....)))))), the folding enthalpy in data set [1] was -12.1 kcal/mol. Also, in data set [2], the Tm stood at 52.1 °C.

For the sequence GGCAACGGAAACGTTGTC (.(((((....))))).), the folding enthalpy in data set [1] is -39.2 kcal/mol. The Tm in data set [2] came out at 55.9 °C.

Consider GTGCTTCGAAAGAATCAC (((.(((....))).))), for which the folding enthalpy in data set [1] was -35.5 kcal/mol. The Tm in data set [2] came out at 41.6 °C.

On to GTAGAACCGAAAGGTTAC (((..(((....)))))), for which the folding enthalpy in data set [1] is -13.3 kcal/mol. Besides, the Tm in data set [2] is 32.5 °C.

GCTCCGTCGAAAGACAGC (((..(((....)))))): in data set [1], the folding enthalpy was -15 kcal/mol. For the same sequence, the Tm in data set [2] was 32.4 °C.

Regarding GCAGTGCGAAAGCAGAGC ((..(((....)))..)), the folding enthalpy in data set [1] was -11.6 kcal/mol. Besides, the Tm in data set [2] came to 50.9 °C.

On to GCGTACATACGC ((((....)))), for which the folding enthalpy in data set [1] was -24 kcal/mol. The Tm in data set [2] was 52.1 °C.

For GTCCGAACGAAAGTTGAC (((..(((....)))))), in data set [1], the folding enthalpy is -15.3 kcal/mol. In data set [2], the Tm came out at 29.1 °C.

As for GGGTTCCGAAAGGACCCC (((.(((....))).))), the folding enthalpy in data set [1] is -39.5 kcal/mol. Besides, in data set [2], the Tm is 58.1 °C.

Turning to GGTTACCCGAAAGGGACC (((..(((....)))))), in data set [1], the folding enthalpy is -12.9 kcal/mol. Moreover, in data set [2], the Tm came to 35.2 °C.

On to GTCGCCGAAAGGCTTGAC ((((((....)))..))), for which the folding enthalpy in data set [1] was -12.1 kcal/mol. Besides, the Tm in data set [2] came to 39.7 °C.
